# Assay results reported in ChEMBL document CHEMBL2417507, “Synthesis and bioevaluation of some new isoniazid derivatives” (Bioorg Med Chem, 2013).
# Active and inactive are the calls of the source. The rule behind the calls is not given here.
# How the values were obtained:
# HCT-8 [1] = assay: Cytotoxicity against human HCT8 cells at 25 ug/mL after 24 hrs by trypan blue exclusion assay; format: cell-based; conditions: hct-8, 24 h
# How it was run: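 HCT8 cells (3 × 10^5 per 3.5-cm well) treated 24 h, then trypsinised, spun and resuspended in PBS. Suspension mixed 1:1 with 0.4% trypan blue for 1 min and viable/non-viable cells counted on a haemocytometer. Each experiment repeated three times.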
# HCT-8 [2] = assay: Cell cycle arrest in human HCT8 cells assessed as accumulation at G2/M phase at 12.5 ug/mL after 24 hrs by propidium iodide staining-based flow cytometric analysis (reference value: 13.83%); format: ADME; conditions: hct-8, 24 h
# HCT-8 [3] = assay: Cell cycle arrest in human HCT8 cells assessed as accumulation at S phase at 12.5 ug/mL after 24 hrs by propidium iodide staining-based flow cytometric analysis (reference value: 39.43%); format: ADME; conditions: hct-8, 24 h
# HCT-8 [4] = assay: Cell cycle arrest in human HCT8 cells assessed as accumulation at G0/G1 phase at 12.5 ug/mL after 24 hrs by propidium iodide staining-based flow cytometric analysis (reference value: 46.43%); format: ADME; conditions: hct-8, 24 h
# [5] = Induction of apoptosis in human HCT8 cells assessed as viable cells at 25 ug/mL after 24 hrs by Annexin V-FITC and propidium iodide staining-based flow cytometric analysis (reference value: 87.7%); format: cell-based, HCT-8; conditions: read-out: Activity
# HCT-8 [6] = assay: Induction of apoptosis in human HCT8 cells assessed as early apoptotic cells at 25 ug/mL after 24 hrs by Annexin V-FITC and propidium iodide staining-based flow cytometric analysis (reference value: 1.57%); format: cell-based; conditions: hct-8, 24 h
# HCT-8 [7] = assay: Induction of apoptosis in human HCT8 cells assessed as late apoptotic cells at 25 ug/mL after 24 hrs by Annexin V-FITC and propidium iodide staining-based flow cytometric analysis (reference value: 2.97%); format: cell-based; conditions: hct-8, 24 h
# HCT-8 [8] = assay: Induction of apoptosis in human HCT8 cells assessed as necrotic cells at 25 ug/mL after 24 hrs by Annexin V-FITC and propidium iodide staining-based flow cytometric analysis (reference value: 7.73%); format: cell-based; conditions: hct-8, 24 h
# Acinetobacter baumannii [9] = assay: Antibacterial activity against Acinetobacter baumannii 247 assessed as growth inhibition at 1 mg/mL after 24 hrs by agar-disk diffusion technique; format: functional, organism-based
# How it was run: (§1)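 Agar-disk diffusion, adapted: plates seeded with 0.5 McFarland suspension prepared from 24 h cultures; 5 µL of a 1 mg/mL compound solution spotted onto the seeded solid medium; incubated 24 h at 37 °C. Stocks made in DMSO.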
# Acinetobacter baumannii [10] = assay: Antibacterial activity against Acinetobacter baumannii 192 assessed as growth inhibition at 1 mg/mL after 24 hrs by agar-disk diffusion technique; format: functional, organism-based; how it was run: as §1
# Acinetobacter baumannii [11] = assay: Antibacterial activity against Acinetobacter baumannii 136 assessed as growth inhibition at 1 mg/mL after 24 hrs by agar-disk diffusion technique; format: functional, organism-based; how it was run: as §1
# Acinetobacter baumannii [12] = assay: Antibacterial activity against Acinetobacter baumannii 135 assessed as growth inhibition at 1 mg/mL after 24 hrs by agar-disk diffusion technique; format: functional, organism-based; how it was run: as §1
# Acinetobacter baumannii [13] = assay: Antibacterial activity against Acinetobacter baumannii 125 assessed as growth inhibition at 1 mg/mL after 24 hrs by agar-disk diffusion technique; format: functional, organism-based; how it was run: as §1
# Acinetobacter baumannii [14] = assay: Antibacterial activity against Acinetobacter baumannii 122 assessed as growth inhibition at 1 mg/mL after 24 hrs by agar-disk diffusion technique; format: functional, organism-based; how it was run: as §1
# Enterococcus faecalis = assay: Antibacterial activity against Enterococcus faecalis 2920 assessed as growth inhibition at 1 mg/mL after 24 hrs by agar-disk diffusion technique; format: functional, organism-based; how it was run: as §1
# Pseudomonas putida = assay: Antibacterial activity against Pseudomonas putida 160 assessed as growth inhibition at 1 mg/mL after 24 hrs by agar-disk diffusion technique; format: functional, organism-based; how it was run: as §1
# Pseudomonas aeruginosa [15] = assay: Antibacterial activity against Pseudomonas aeruginosa 1144 assessed as growth inhibition at 1 mg/mL after 24 hrs by agar-disk diffusion technique; format: functional, organism-based; how it was run: as §1
# Pseudomonas aeruginosa [16] = assay: Antibacterial activity against Pseudomonas aeruginosa 165 assessed as growth inhibition at 1 mg/mL after 24 hrs by agar-disk diffusion technique; format: functional, organism-based; how it was run: as §1
# Pseudomonas aeruginosa [17] = assay: Antibacterial activity against Pseudomonas aeruginosa ATCC 27853 assessed as growth inhibition at 1 mg/mL after 24 hrs by agar-disk diffusion technique; format: functional, organism-based; how it was run: as §1
# Klebsiella pneumoniae = assay: Antibacterial activity against Klebsiella pneumoniae 1756 assessed as growth inhibition at 1 mg/mL after 24 hrs by agar-disk diffusion technique; format: functional, organism-based; how it was run: as §1
# Escherichia coli = assay: Antibacterial activity against Escherichia coli 1777 assessed as growth inhibition at 1 mg/mL after 24 hrs by agar-disk diffusion technique; format: functional, organism-based; how it was run: as §1
# Proteus mirabilis = assay: Antibacterial activity against Proteus mirabilis 1751 assessed as growth inhibition at 1 mg/mL after 24 hrs by agar-disk diffusion technique; format: functional, organism-based; how it was run: as §1
# Morganella morganii = assay: Antibacterial activity against Morganella morganii 2810 assessed as growth inhibition at 1 mg/mL after 24 hrs by agar-disk diffusion technique; format: functional, organism-based; how it was run: as §1
# Citrobacter koseri = assay: Antibacterial activity against Citrobacter koseri 1742 assessed as growth inhibition at 1 mg/mL after 24 hrs by agar-disk diffusion technique; format: functional, organism-based; how it was run: as §1
# Enterobacter cloacae = assay: Antibacterial activity against Enterobacter cloacae 1845 assessed as growth inhibition at 1 mg/mL after 24 hrs by agar-disk diffusion technique; format: functional, organism-based; how it was run: as §1
# Staphylococcus aureus = assay: Antibacterial activity against Staphylococcus aureus assessed as growth inhibition at 1 mg/mL after 24 hrs by agar-disk diffusion technique; format: functional, organism-based; how it was run: as §1
# Staphylococcus hominis = assay: Antibacterial activity against Staphylococcus hominis 1813 assessed as growth inhibition at 1 mg/mL after 24 hrs by agar-disk diffusion technique; format: functional, organism-based; how it was run: as §1
# [18] = system: Mycobacterium tuberculosis; assay: Antimycobacterial activity against Mycobacterium tuberculosis after 8 days by micro plate Alamar Blue assay; format: functional; conditions: 192 h
# How it was run: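 Clinical M. tuberculosis strain grown in Middlebrook 7H9 broth. Compounds were dissolved in DMSO and serially diluted twofold on the plate, final 25 to 0.012 µg/mL. Plates were sealed and held 8 days at 37 °C. Alamar Blue with 10% Tween 80 (1:1) was then added for another 24 h at 37 °C. MIC was the lowest concentration preventing the blue-to-pink change.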
# [19] = system: Radical scavenging activity; assay: Antioxidant activity assessed as DPPH radical scavenging activity at 0.1 mg/mL after 30 mins under dark conditions by spectrophotometric analysis relative to control; format: functional
# How it was run: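 Compounds dissolved in methanol at 0.1 mg/mL; 0.2 mL mixed with 1.8 mL of 2 × 10^-4 M DPPH in methanol and kept in the dark 30 min. Absorbance read at 517 nm. The blank was DPPH plus methanol. TAC (%) = (Abs initial − Abs 30 min)/Abs initial × 100.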
structure (smiles),measurement,setting,value
NC(S)(/C=C/c1ccc(Cl)cc1)NNC(=O)c1ccncc1 (centres undefined),Activity,HCT-8 [1],Toxic
same,Activity,HCT-8 [2],15.59%
same,Activity,HCT-8 [3],29.41%
same,Activity,HCT-8 [4],52.35%
same,"viability at 24 h, 25 ug/mL",[5],55.4%
same,Activity,HCT-8 [6],1.63%
same,Activity,HCT-8 [7],19.3%
same,Activity,HCT-8 [8],23.7%
same,growth inhibition (GI),Acinetobacter baumannii [9],Active
same,growth inhibition (GI),Acinetobacter baumannii [10],Active
same,growth inhibition (GI),Acinetobacter baumannii [11],Active
same,growth inhibition (GI),Acinetobacter baumannii [12],Active
same,growth inhibition (GI),Acinetobacter baumannii [13],Active
same,growth inhibition (GI),Acinetobacter baumannii [14],Active
same,growth inhibition (GI),Enterococcus faecalis,Active
same,growth inhibition (GI),Pseudomonas putida,Active
same,growth inhibition (GI),Pseudomonas aeruginosa [15],Active
same,growth inhibition (GI),Pseudomonas aeruginosa [16],Active
same,growth inhibition (GI),Pseudomonas aeruginosa [17],Active
same,growth inhibition (GI),Klebsiella pneumoniae,Active
same,growth inhibition (GI),Escherichia coli,Active
same,growth inhibition (GI),Proteus mirabilis,Active
same,growth inhibition (GI),Morganella morganii,Active
same,growth inhibition (GI),Citrobacter koseri,Active
same,growth inhibition (GI),Enterobacter cloacae,Active
same,growth inhibition (GI),Staphylococcus aureus,Active
same,growth inhibition (GI),Staphylococcus hominis,Active
same,MIC,[18],6.25 µg/mL
same,TAC,[19],25.7%
